pIC50: −log10 of the molar value.
How the values were obtained:
[1] = tested on: Lymphocyte; test: Immunosuppressive activity in peripheral blood lymphocytes isolated from two individuals assessed as proliferation using [methyl-3H]thymidine by mixed lymphocyte reaction assay; type: functional, cell-based; settings: Homo sapiens
Procedure, shortened: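 Human PBMCs from heparinized blood of healthy donors, isolated over Lymphoprep, 1.6 × 10⁶ cells/mL in RPMI-1640 with 10% heat-inactivated FCS. Stimulators: RPMI1788 cells given 30 μg/mL mitomycin C, 20 min, 37 °C, washed, 0.6 × 10⁶ cells/mL. Cells mixed with diluted compound, 5 days at 37 °C in 5% CO₂. 1 μCi (methyl-³H)thymidine added for last 18 h; harvested, cpm counted. IC₅₀ from two independent experiments (mean).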

[2] = tested on: Mus musculus; test: Suppression of cardiac allograft rejection of C57BL/6 mouse to BALB/c mouse assessed as surviving days at 40 mg/kg, po treatment started from day of transplantation for 30 days by immunosuppressive assay; type: functional
Procedure, shortened: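 Female mice aged 8-10 weeks and weighing 20-25 g. Donors were inbred C57BL/6 (H-2b) and recipients Balb/c (H-2d). Animals were randomly allocated and dosed by daily gavage in 30% 2-hydroxypropyl-β-cyclodextrin. […] Each graft was scored as surviving days, compared with vehicle by Student t test.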

[3] = tested on: Mus musculus; test: Toxicity in BALB/c mouse during cardiac allograft from C57BL/6 mouse at 40 mg/kg, po treatment started from day of transplantation for 30 days; type: organism-based; design: dose 40 mg/kg, route oral; settings: in vivo, 720 h
Procedure, shortened: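 Female mice aged 8-10 weeks, 20-25 g: C57BL/6 (H-2^b) donors, Balb/c (H-2^d) recipients. Recipients randomized to groups. Dosing 40 (mg/kg)/day by daily gavage. Vehicle 30% 2-hydroxypropyl-β-cyclodextrin given alone to controls (n = 6). […] Graft survival recorded in days. Student t test against vehicle group.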

SMILES | pIC50 [1] | Survival [2] [days] | Activity [3]
Nc1nc(N2CCN(C(=O)COc3ccc(F)cc3)CC2)c2nc(-c3cccnc3)sc2n1 | 7.92 | – | –
Cc1ccc(NC(=O)N2CCN(c3nc(N)nc4sc(-c5ccc(F)cc5)nc34)CC2)cc1 | 6.15 | – | –
CC(c1ccc(F)cc1)c1nc2c(N3CCN(C(=O)COc4ccc(Cl)cc4)CC3)nc(N)nc2s1 (centres undefined) | 5.36 | – | –
COc1ccc(OCC(=O)N2CCN(c3nc(N)nc4sc(-c5cccnc5)nc34)CC2)cc1 | 7.92 | – | –
Nc1nc(N2CCN(C(=O)COc3ccc(Cl)cc3)CC2)c2nc(-c3ccc(F)cc3)oc2n1 | 5.52 | – | –
COc1ccc(OCC(=O)N2CCN(c3nc(N)nc4sc(-c5ccc(F)cc5)nc34)CC2)cc1 | 7.40 | – | –
Nc1nc(N2CCNCC2)c2nc(-c3ccc(F)cc3)sc2n1 | 5.37 | – | –
CCCCCc1nc2c(N3CCN(C(=O)COc4ccc(Cl)cc4)CC3)nc(N)nc2s1 | 6.16 | – | –
Nc1nc(N2CCN(C(=O)COc3ccccc3)CC2)c2nc(-c3ccc(F)cc3)sc2n1 | 7.05 | – | –
Nc1nc(N2CCN(C(=O)COc3ccc(Cl)cc3)CC2)c2nc(CCc3ccc(F)cc3)sc2n1 | 5.36 | – | –
Nc1nc(N2CCN(C(=O)COc3ccc(Br)cc3)CC2)c2nc(-c3ccc(F)cc3)sc2n1 | 6.42 | – | –
Nc1nc(N2CCN(C(=O)COc3ccc(Cl)cc3)CC2)c2nc(Cc3ccc(F)cc3)sc2n1 | 6.15 | – | –
Cc1cccc(NC(=O)N2CCN(c3nc(N)nc4sc(-c5ccc(F)cc5)nc34)CC2)c1 | 6.52 | – | –
Nc1nc(N2CCN(C(=O)COc3ccc(Cl)cc3)CC2)c2nc(-c3ccc(F)cc3)sc2n1 | 6.31 | – | –
Nc1nc(N2CCN(C(=O)COc3ccc(Cl)cc3)CC2)c2sc(-c3ccc(F)cc3)nc2n1 | < 5.00 | – | –
Nc1nc(N2CCN(C(=O)COc3ccc(Cl)cc3)CC2)c2cc(-c3ccc(F)cc3)sc2n1 | 6.15 | – | –

SMILES | pIC50 [1] | Survival [2] [days] | Activity [3]
Nc1nc(N2CCN(C(=O)COc3ccc(Cl)cc3)CC2)c2nc(-c3ccncc3)sc2n1 | 7.40 | – | –
Nc1nc(N2CCN(C(=O)COc3ccc(Cl)cc3)CC2)c2nc(-c3ccc(F)cc3)[nH]c2n1 | 6.10 | – | –
Nc1nc(N2CCN(C(=O)COc3ccc(F)cc3)CC2)c2nc(-c3ccc(F)cc3)sc2n1 | 7.15 | – | –
Nc1nc(N2CCN(C(=O)COc3ccc(Cl)cc3)CC2)c2nc(-c3cccnc3)sc2n1 | 7.30 | >17 | Non-toxic
Cc1cccc(N2CCN(c3nc(N)nc4sc(-c5ccc(F)cc5)nc34)CC2)c1 | < 5.00 | – | –
Nc1nc(N2CCN(C(=O)COc3ccc(Cl)cc3)CC2)c2nc(-c3ccccn3)sc2n1 | 6.64 | – | –
C/C=C/C[C@@H](C)[C@@H](O)[C@H]1C(=O)N[C@@H](CC)C(=O)N(C)CC(=O)N(C)[C@@H](CC(C)C)C(=O)N[C@@H](C(C)C)C(=O)N(C)[C@@H](CC(C)C)C(=O)N[C@@H](C)C(=O)N[C@H](C)C(=O)N(C)[C@@H](CC(C)C)C(=O)N(C)[C@@H](CC(C)C)C(=O)N(C)[C@@H](C(C)C)C(=O)N1C [CYCLOSPORINE] | – | >30 | –
Cc1ccc(-c2nc3c(N4CCN(C(=O)COc5ccc(Cl)cc5)CC4)nc(N)nc3s2)cc1 | 6.46 | – | –
Nc1nc(N2CCN(Cc3ccccc3)CC2)c2nc(-c3ccc(F)cc3)sc2n1 | < 5.00 | – | –
Nc1nc(N2CCN(C(=O)COc3ccc(Cl)cc3)CC2)c2nc(-c3ccc(Cl)cc3)sc2n1 | 6.57 | – | –
Nc1nc(N2CCN(C(=O)OCc3ccccc3)CC2)c2nc(-c3ccc(F)cc3)sc2n1 | 5.31 | – | –
CCCCCN1CCN(c2nc(N)nc3sc(-c4ccc(F)cc4)nc23)CC1 | < 5.00 | – | –
Nc1nc(N2CCN(C(=O)COc3ccc(Cl)cc3)CC2)c2nc(CCOc3ccc(F)cc3)sc2n1 | 5.45 | – | –
CC(C)(Oc1ccc(Cl)cc1)C(=O)N1CCN(c2nc(N)nc3sc(-c4ccc(F)cc4)nc23)CC1 | < 5.00 | – | –
Nc1nc(N2CCN(C(=O)COc3ccc(Cl)cc3)CC2)c2nc(CCCCc3ccc(F)cc3)sc2n1 | 6.04 | – | –
Nc1nc(N2CCN(S(=O)(=O)c3ccccc3)CC2)c2nc(-c3ccc(F)cc3)sc2n1 | < 5.00 | – | –
